# Activity calls are given as the source filed them. The calls are words filed in the database; no cut-off is given here.
# How the values were obtained:
# Bacillus cereus [1] = assay: Antimicrobial activity against Bacillus cereus ATCC 11778 for 24 hrs by microdillution method; assay type: functional
# Outline: (§1)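 Broth microdilution. Compound is dissolved in DMSO (2 mg/mL) and diluted in Mueller Hinton broth as two-fold serial dilutions from 256 to 0.125 µg/mL. Bacteria are pre-grown in nutrient broth at 30 °C, and the final inoculum is about 10^6 cfu/mL. Tests are incubated 37 °C for 24 h. MIC is the lowest concentration giving complete inhibition. Streptomycin is the positive control.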
# SAOS-2 [2] = assay: Induction of necrosis in human Saos2 cells at 20 uM after 48 hrs by Hoechst 33258/propidium iodide staining based […] microscopic analysis; assay type: functional
# Outline: (§2)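 Cells in 48-well plates treated with 0.5, 10, 20 or 40 µM for 24 and 48 h. Values are read at 48 h, 20 µM for test agents and 0.5 µM for controls. Staining is Hoechst 33258/propidium iodide double staining with fluorescence microscopy. Blue nuclei are viable or early-to-mid apoptotic, and pink nuclei are late apoptotic or necrotic. Apoptosis and necrosis are scored from chromatin condensation as % of cells. Cells are grown at 37 °C in 5% CO2 in RPMI, DMEM or McCoy's 5A with 10–15% heat-inactivated FCS.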
# MCF7 [3] = assay: Antiproliferative activity against human MCF7 cells after 24 and 72 hrs by MTT assay; assay type: functional, cell-based
# Outline: (§3)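 ATCC human cell lines are kept in RPMI, DMEM or McCoy's 5A with 10–15% heat-inactivated FCS at 37 °C and 5% CO2. They are seeded at 1×10^4–1×10^5 cells/mL in 48-well plates and exposed to 0.5, 10, 20 or 40 µM. Viability is read by MTT (590 nm) at 24 and 72 h. Growth is expressed relative to untreated cells and IC50 is fitted, in triplicate.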
# Klebsiella pneumoniae = assay: Antimicrobial activity against Klebsiella pneumoniae ATCC 13882 assessed as zone of inhibition at 30 uL for 24 hrs at 37 degC by disk diffusion test; assay type: functional, organism-based
# Outline: (§4)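 Compound (30 µL of a fresh 1000 µg/mL DMSO stock) goes into a 6 mm well cut in Mueller Hinton agar inoculated with 0.1 mL broth culture adjusted to 0.5 McFarland (about 1×10^8 cells/mL). Plates are incubated 24 h at 37 °C, then zone of inhibition diameter is measured in mm.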
# HT-29 [4] = assay: Induction of apoptosis in human HT-29 cells at 20 uM after 48 hrs by Hoechst 33258/propidium iodide staining based phase contrast microscopic analysis; assay type: functional; outline: as §2
# Bacillus subtilis [5] = assay: Antimicrobial activity against Bacillus subtilis ATCC 6633 for 24 hrs by microdillution method; assay type: functional; outline: as §1
# Bacillus cereus [6] = assay: Antimicrobial activity against Bacillus cereus ATCC 11778 assessed as zone of inhibition at 30 uL for 24 hrs at 30 degC by disk diffusion test; assay type: functional
# Outline: (§5)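 Agar well diffusion on Mueller Hinton agar seeded with 0.1 mL broth culture (18–24 h), adjusted to 0.5 McFarland (about 1×10^8 bacteria or 1×10^6 yeast cells/mL). A 6 mm well is filled with 30 µL of compound from a fresh 1000 µg/mL DMSO stock. Plates are held at 30 °C for 24 h and inhibition zone diameter is read in mm.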
# Bacillus thuringiensis [7] = assay: Antimicrobial activity against Bacillus thuringiensis for 24 hrs by microdillution method; assay type: functional; outline: as §1
# Salmonella typhimurium = assay: Antimicrobial activity against Salmonella typhimurium ATCC 14028 assessed as zone of inhibition at 30 uL for 24 hrs at 37 degC by disk diffusion test; assay type: functional, organism-based; settings: Salmonella enterica subsp. enterica serovar Typhimurium; outline: as §4
# Micrococcus luteus = assay: Antimicrobial activity against Micrococcus luteus ATCC 9341 assessed as zone of inhibition at 30 uL for 24 hrs at 30 degC by disk diffusion test; assay type: functional, organism-based; outline: as §5
# Pseudomonas aeruginosa = assay: Antimicrobial activity against Pseudomonas aeruginosa ATCC 35032 assessed as zone of inhibition at 30 uL for 24 hrs at 37 degC by disk diffusion test; assay type: functional, organism-based; outline: as §4
# Candida albicans = assay: Antimicrobial activity against Candida albicans ATCC 10231 assessed as zone of inhibition at 30 uL for 24 hrs at 30 degC by disk diffusion test; assay type: functional, organism-based; outline: as §5
# HeLa [8] = assay: Induction of apoptosis in human HeLa cells at 20 uM after 48 hrs by Hoechst 33258/propidium iodide staining based phase contrast microscopic analysis; assay type: functional; outline: as §2
# HL-60 [9] = assay: Antiproliferative activity against human HL60 cells after 24 and 72 hrs by MTT assay; assay type: functional, cell-based; outline: as §3
# [10] = Antiproliferative activity against human Saos2 cells after 24 and 72 hrs by MTT assay; assay type: functional, cell-based; settings: SAOS-2; outline: as §3
# [11] = test system: Staphylococcus epidermidis; assay: Antimicrobial activity against Staphylococcus epidermidis ATCC 12228 assessed as zone of inhibition at 30 uL for 24 hrs at 37 degC by disk diffusion test; assay type: functional, organism-based; outline: as §4
# Nakaseomyces glabratus = assay: Antimicrobial activity against Candida glabrata assessed as zone of inhibition at 30 uL for 24 hrs at 30 degC by disk diffusion test; assay type: functional, organism-based; outline: as §5
# Bacillus subtilis [12] = assay: Antimicrobial activity against Bacillus subtilis ATCC 6633 assessed as zone of inhibition at 30 uL for 24 hrs at 30 degC by disk diffusion test; assay type: functional; outline: as §5
# Bacillus thuringiensis [13] = assay: Antimicrobial activity against Bacillus thuringiensis assessed as zone of inhibition at 30 uL for 24 hrs at 30 degC by disk diffusion test; assay type: functional; outline: as §5
# Escherichia coli = assay: Antimicrobial activity against Escherichia coli ATCC 25922 assessed as zone of inhibition at 30 uL for 24 hrs at 37 degC by disk diffusion test; assay type: functional, organism-based; outline: as §4
# Staphylococcus aureus = assay: Antimicrobial activity against Staphylococcus aureus ATCC 25923 assessed as zone of inhibition at 30 uL for 24 hrs at 37 degC by disk diffusion test; assay type: functional, organism-based; outline: as §4
# Caco-2 [14] = assay: Induction of necrosis in human Caco2 cells at 20 uM after 48 hrs by Hoechst 33258/propidium iodide staining based phase contrast microscopic analysis; assay type: functional; outline: as §2
# HT-29 [15] = assay: Antiproliferative activity against human HT-29 cells after 24 and 72 hrs by MTT assay; assay type: functional, cell-based; outline: as §3
# MCF7 [16] = assay: Induction of necrosis in human MCF7 cells at 20 uM after 48 hrs by Hoechst 33258/propidium iodide staining based phase contrast microscopic analysis; assay type: functional; outline: as §2
# Proteus vulgaris = assay: Antimicrobial activity against Proteus vulgaris ATCC 33420 assessed as zone of inhibition at 30 uL for 24 hrs at 37 degC by disk diffusion test; assay type: functional, organism-based; outline: as §4
# MCF7 [17] = assay: Induction of apoptosis in human MCF7 cells at 20 uM after 48 hrs by Hoechst 33258/propidium iodide staining based phase contrast microscopic analysis; assay type: functional; outline: as §2
# Cyberlindnera jadinii = assay: Antimicrobial activity against Candida utilis ATCC 9950 assessed as zone of inhibition at 30 uL for 24 hrs at 30 degC by disk diffusion test; assay type: functional, organism-based; outline: as §5
# Enterococcus faecalis = assay: Antimicrobial activity against Enterococcus faecalis ATCC 29212 assessed as zone of inhibition at 30 uL for 24 hrs at 37 degC by disk diffusion test; assay type: functional, organism-based; outline: as §4
# Caco-2 [18] = assay: Antiproliferative activity against human Caco2 cells after 24 and 72 hrs by MTT assay; assay type: functional, cell-based; outline: as §3
# Caco-2 [19] = assay: Induction of apoptosis in human Caco2 cells at 20 uM after 48 hrs by Hoechst 33258/propidium iodide staining based phase contrast microscopic analysis; assay type: functional; outline: as §2
# Saccharomyces cerevisiae = assay: Antimicrobial activity against Saccharomyces cerevisiae ATCC 9763 assessed as zone of inhibition at 30 uL for 24 hrs at 30 degC by disk diffusion test; assay type: functional, organism-based; outline: as §5
# Candida tropicalis = assay: Antimicrobial activity against Candida tropicalis assessed as zone of inhibition at 30 uL for 24 hrs at 30 degC by disk diffusion test; assay type: functional, organism-based; outline: as §5
# HL-60 [20] = assay: Induction of necrosis in human HL60 cells at 20 uM after 48 hrs by Hoechst 33258/propidium iodide staining based phase contrast microscopic analysis; assay type: functional; outline: as §2
# HeLa [21] = assay: Antiproliferative activity against human HeLa cells after 24 and 72 hrs by MTT assay; assay type: functional, cell-based; outline: as §3
# SAOS-2 [22] = assay: Induction of apoptosis in human Saos2 cells at 20 uM after 48 hrs by Hoechst 33258/propidium iodide staining based phase contrast microscopic analysis; assay type: functional; outline: as §2
# HL-60 [23] = assay: Induction of apoptosis in human HL60 cells at 20 uM after 48 hrs by Hoechst 33258/propidium iodide staining based phase contrast microscopic analysis; assay type: functional; outline: as §2
# HeLa [24] = assay: Induction of necrosis in human HeLa cells at 20 uM after 48 hrs by Hoechst 33258/propidium iodide staining based phase contrast microscopic analysis; assay type: functional; outline: as §2
# HT-29 [25] = assay: Induction of necrosis in human HT-29 cells at 20 uM after 48 hrs by Hoechst 33258/propidium iodide staining based phase contrast microscopic analysis; assay type: functional; outline: as §2
smiles,measurement,setting,value
CC(=O)O[C@H]1CC[C@]2(C)[C@H]3CC=C4[C@@H]5CC(C)(C)CC[C@]5(C(=O)OCc5ccccc5)CC[C@@]4(C)[C@]3(C)CC[C@H]2[C@]1(C)C=O,MIC,Bacillus cereus [1],inactive
same,Activity,SAOS-2 [2],45%
same,IC50,MCF7 [3],65.2 µM
same,diameter of the inhibition zone (DIZ),Klebsiella pneumoniae,inactive
same,Activity,HT-29 [4],0.7%
same,MIC,Bacillus subtilis [5],inactive
same,diameter of the inhibition zone (DIZ),Bacillus cereus [6],inactive
same,MIC,Bacillus thuringiensis [7],inactive
same,diameter of the inhibition zone (DIZ),Salmonella typhimurium,inactive
same,diameter of the inhibition zone (DIZ),Micrococcus luteus,inactive
same,diameter of the inhibition zone (DIZ),Pseudomonas aeruginosa,inactive
same,diameter of the inhibition zone (DIZ),Candida albicans,inactive
same,Activity,HeLa [8],2%
same,IC50,HL-60 [9],6.74 µM
same,IC50,[10],10.7 µM
same,diameter of the inhibition zone (DIZ),[11],inactive
same,diameter of the inhibition zone (DIZ),Nakaseomyces glabratus,inactive
same,diameter of the inhibition zone (DIZ),Bacillus subtilis [12],inactive
same,diameter of the inhibition zone (DIZ),Bacillus thuringiensis [13],inactive
same,diameter of the inhibition zone (DIZ),Escherichia coli,inactive
same,diameter of the inhibition zone (DIZ),Staphylococcus aureus,inactive
same,Activity,Caco-2 [14],37%
same,IC50,HT-29 [15],10.3 µM
same,Activity,MCF7 [16],36%
same,diameter of the inhibition zone (DIZ),Proteus vulgaris,inactive
same,Activity,MCF7 [17],5%
same,diameter of the inhibition zone (DIZ),Cyberlindnera jadinii,inactive
same,diameter of the inhibition zone (DIZ),Enterococcus faecalis,inactive
same,IC50,Caco-2 [18],51.1 µM
same,Activity,Caco-2 [19],1%
same,diameter of the inhibition zone (DIZ),Saccharomyces cerevisiae,inactive
same,diameter of the inhibition zone (DIZ),Candida tropicalis,inactive
same,Activity,HL-60 [20],51%
same,IC50,HeLa [21],287 µM
same,Activity,SAOS-2 [22],0%
same,Activity,HL-60 [23],3%
same,Activity,HeLa [24],68%
same,Activity,HT-29 [25],29%
CN[C@@H]1[C@H](O[C@H]2[C@H](O[C@H]3[C@H](O)[C@@H](O)[C@H](N=C(N)N)[C@@H](O)[C@@H]3N=C(N)N)O[C@@H](C)[C@]2(O)C=O)O[C@@H](CO)[C@H](O)[C@H]1O [STREPTOMYCIN],MIC,"Bacillus cereus [1]; ATCC 11778, 24 h",64 µg/mL
same,MIC,"Bacillus subtilis [5]; ATCC 6633, 24 h",64 µg/mL
same,MIC,Bacillus thuringiensis [7],64 µg/mL
